These results are taken from article PMC9850772 (ACS Omega, 2023).

A word on the half-life: it is the time in which the quantity being followed falls by half. Higher therefore signals slow loss. By logD is commonly meant lipophilicity at a set pH, counting ionised and neutral species. The term tissue uptake denotes the percentage of the injected dose found per gram of tissue. Low readings indicate low uptake, high ones high uptake.

The structures appear in SMILES notation.

Series [1] in a line: Stability toward peptidase degradation in human serum. The class given is in vitro ADME. In short, it runs like this: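 68Ga-labelled test compound (10–30 MBq, pH 7.4) was added to pooled human serum and kept at 37 °C. Aliquots were taken at 0, 15, 30, 45, 60 and 90 min and mixed with an equal volume of ice-cold ethanol. They were held on ice for 5 min and centrifuged. Supernatant and pellet activity were counted, and the supernatant was run on radio-HPLC. Three runs per radioligand.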

Another series in a line: logD. The series is classed as physicochemical. As to conditions: pH 7.4. The method, boiled down:
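68Ga-labelled test compound (0.5–2 MBq) was partitioned between 1-octanol and 0.05 M phosphate buffer, pH 7.4. Tubes were shaken for 5 min and centrifuged at 13,000 rpm for 2 min. Aliquots of each phase were γ-counted. Three experiments, each in triplicate.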

The nature of series [2]: Ex vivo biodistribution in A431 tumor-bearing xenograft mice. Particulars: mouse, intravenous, 5 MBq.
The test system of series [3] is A431 tumor-bearing xenograft mice. The description is as above.
Series [4] can be described thus: PET/CT imaging, time-activity curves in A431 tumor-bearing xenograft mice. The series is classed as in vivo. As to conditions: female, BALB/c-AnN-Foxn-1^nu/nu-Rj (nude), mouse, iv, TAC. In short, it runs like this:
(§1)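 Dynamic PET over 90 min p.i., then CT at 45 kVp and 0.4 mA. […] Images reconstructed by 2D-MLEM (12 iterations, 0.5 mm voxels) with scatter and decay correction. Frames 10 × 1, 10 × 2, 6 × 5 and 3 × 10 min. Volumes of interest drawn on heart, kidneys, tumour and muscle; SUV per frame gave time-activity curves.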

The subject of series [5] is A431 tumor-bearing xenograft mice. The description is as above. The series is classed as in vivo. Particulars: TACs. In short, it runs like this:
as §1

In the case of `CC[C@H](C)[C@H](NC(=O)[C@@H](NC(=O)[C@H](CC(N)=O)NC(=O)[C@H](CCC(N)=O)NC(=O)[C@@H]1CCCN1C(=O)[C@@H](NC(=O)[C@H](Cc1ccc(O)cc1)NC(=O)CNC(=O)[C@H](Cc1ccc(O)cc1)NC(=O)[C@H](Cc1c[nH]c2ccccc12)NC(=O)[C@H](Cc1c[nH]cn1)NC(=O)[C@H](Cc1ccc(O)cc1)NC(=O)CCOCCOCCOCCOCCOCCOCCC(=O)NCCCN(CCCNC(=O)CCOCCOCCOCCOCCOCCOCCC(=O)NCCCC[C@@H]1NC(=O)[C@@H](Cc2ccccc2)NC(=O)[C@H](CC(=O)O)NC(=O)CNC(=O)[C@H](CCCNC(=N)N)NC1=O)CC(=O)NCCOCCOCCOCCOCCC(=O)N[C@@H](CCCCNC(=O)CC[C@H](C(=O)O)N1CCN(CC(=O)O)CCN(CC(=O)O)CC1)C(N)=O)[C@@H](C)O)C(C)C)C(=O)O` [[^68Ga]Ga-2, metal not drawn], in series [1], the half-life is 237 min. In the series “logD”, this compound returned a logD of -3.44.

For `CC[C@H](C)[C@H](NC(=O)[C@@H](NC(=O)[C@H](CC(N)=O)NC(=O)[C@H](CCC(N)=O)NC(=O)[C@@H]1CCCN1C(=O)[C@@H](NC(=O)[C@H](Cc1ccc(O)cc1)NC(=O)CNC(=O)[C@H](Cc1ccc(O)cc1)NC(=O)[C@H](Cc1c[nH]c2ccccc12)NC(=O)[C@H](Cc1c[nH]cn1)NC(=O)[C@H](Cc1ccc(O)cc1)NC(=O)CCOCCOCCOCCOCCC(=O)NCCCN(CCCNC(=O)CCOCCOCCOCCOCCC(=O)NCCCC[C@@H]1NC(=O)[C@@H](Cc2ccc(O)cc2)NC(=O)[C@H](CC(=O)O)NC(=O)CNC(=O)[C@H](CCCNC(=N)N)NC1=O)CC(=O)NCCOCCOCCOCCOCCC(=O)N[C@@H](CCCCNC(=O)CC[C@H](C(=O)O)N1CCN(CC(=O)O)CCN(CC(=O)O)CC1)C(N)=O)[C@@H](C)O)C(C)C)C(=O)O` [[^68Ga]Ga-1, metal not drawn], the tissue uptake at 2 h was 4.49 ± 2.17 %ID/g in series [2] (blood), 88 ± 28.5 %ID/g in series [2] (kidney) and 2.79 ± 1.66 %ID/g in series [2] (tumor). Also, the “uptake into liver and lungs under EGFR blocking” value in series [3] (co-application of hEGF) is “not reduced”. For the same compound, the “tumor uptake under EGFR blocking” value in series [3] (co-application of hEGF, 2 h p.i.) is given as “did not decrease”. Further, in series [3] (integrin blockade with excess of c(RGDyK), 120 min p.i.), the “decrease of absolute tumor uptake” value was 87%. The SUV in series [4] (muscle, SUVmuscle, under EGFR blockade (hEGF)) is 0.18 ± 0.16 SUV; in series [4] (muscle, SUVmuscle, without blocking), 0.27 ± 0.16 SUV; in series [4] (tumor, SUVtumor, under EGFR blockade (hEGF)), 0.45 ± 0.44 SUV. Also, the “time at which accumulation in tumor, muscle and heart reached the plateau phase” value in series [5] was 15 min p.i. The half-life in series [1] stood at 272 min. Moreover, in the series “logD”, the logD is -3.07.
